Source: PubChem BioAssay
ERAP1 inh – ERAP1 (human) enzyme inhibition; 340,000 compounds, 0.15% hits; inhibition, % at 10.7 µM; recombinant ERAP1, Leu-AMC fluorescence, 60 min; Q9NZ08;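 active = mean replicate inhibition of at least 30%, or all replicates individually reaching that 30% level; inactive = mean below 30% and not every replicate reaching it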
DENV2 CPE – inhibitors of DENV2 cytopathic effect | DENV2-infected cells, cytopathic effect rescue, plate reader | 350,000 compounds, 1.7% hits | CPE inhibition, % at 9.99 µM; in the data active = CPE inhibition above about 20%, passing the limit was not always enough; tested in BHK-21 cells
E-sel inducer – induces E-selectin expression in human endothelial cells; activation, % at 7.58 µM; AID 686992; P16581; HUVEC E-selectin immunofluorescence imaging; normalized: neutral wells 0, TNF-alpha wells 100; 260,000 compounds, 0.37% hits;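 active = mean E-selectin-positive cell signal at least 10% of the positive control, reached in at least 60% of replicates, without over 20% cell loss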
Target sequence (P16581 whole entry, looked up): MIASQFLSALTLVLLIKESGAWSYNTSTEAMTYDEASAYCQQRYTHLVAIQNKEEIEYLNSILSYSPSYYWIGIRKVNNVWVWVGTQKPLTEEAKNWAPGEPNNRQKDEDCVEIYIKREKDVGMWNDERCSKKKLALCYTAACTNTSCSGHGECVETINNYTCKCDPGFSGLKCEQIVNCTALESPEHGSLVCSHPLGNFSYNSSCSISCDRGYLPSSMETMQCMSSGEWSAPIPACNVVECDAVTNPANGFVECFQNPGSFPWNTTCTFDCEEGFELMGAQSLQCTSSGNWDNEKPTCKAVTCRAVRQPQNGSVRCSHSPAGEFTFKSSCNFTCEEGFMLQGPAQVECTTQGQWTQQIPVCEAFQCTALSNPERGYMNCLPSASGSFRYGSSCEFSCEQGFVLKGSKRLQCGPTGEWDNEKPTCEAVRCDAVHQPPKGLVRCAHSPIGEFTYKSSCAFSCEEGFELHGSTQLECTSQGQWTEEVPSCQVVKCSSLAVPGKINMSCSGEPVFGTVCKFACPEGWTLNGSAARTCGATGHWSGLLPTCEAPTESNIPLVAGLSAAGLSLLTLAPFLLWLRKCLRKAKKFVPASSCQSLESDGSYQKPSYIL
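Test system – human umbilical vein endothelial cells (HUVEC), E-selectin induction · Input – 3,000 HUVEC seeded per well · Buffer or medium – EGM-2, gelatin · Compound dosing – single-point compound dose · Detection – immunofluorescence imaging · Measure – percent E-selectin-positive cells · Controls – TNF-alpha high, DMSO low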
GSIS activator – primary screen for activators of insulin secretion dependent on glucose, INS-1E cells, GLuc reporter luminescence. INS-1E GLuc reporter insulin secretion, 2-3 h. activation, % at 16.6 µM. 370,000 compounds, 0.61% hits;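 active = lowest replicate activation of at least 40%, so every replicate reaches that level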
F508del corr – CFTR F508del correction in bronchial cells; CFBE cells, YFP halide quenching; stimulated with forskolin plus potentiator P3; % fluorescence drop versus neutral controls; activity (quench increase), % at 7.58 µM; 350,000 compounds, 0.36% hits; AID 720511;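 active = mean added fluorescence quench of at least 8% versus neutral control, with both replicates also reaching 8%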;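 note: cells transiently co-express mutant CFTR-F508del with the halide-sensitive YFP; corrector assay measuring rescue of mutant channel to the surface after 24 h compound exposure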
miR122 inh – inhibitors of miR-122 in Huh7 cells; 340,000 compounds, 0.3% hits; activation (reporter increase), % at 12.5 µM; Huh7 miR-122 Renilla luciferase sensor, 48 h; neutral wells = 0, positive control = 100; AID 602342;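 active = mean replicate activation score at least 90 and every replicate individually at or above 90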;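 note: higher luciferase means less miR-122 activity so hits act as miR-122 inhibitors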
A number is an active result; . = inactive; ? = inconclusive; / = not tested or not shown. Only some compounds are listed: those with a hit (about 2.6% of all), similar ones and a draw of the others.

SMILES	ERAP1 inh	DENV2 CPE	E-sel inducer	GSIS activator	F508del corr	miR122 inh
COc1ccc(CN(C)C[C@@H]2OCCCC[C@@H](C)Oc3ccc(NS(=O)(=O)c4ccc(Cl)cc4)cc3C(=O)N([C@@H](C)CO)C[C@H]2C)cc1	.	34	/	.	.	.
Cc1noc(C)c1NC(=O)N(C)C[C@@H]1Oc2ccc(NC(=O)Nc3ccc(C(F)(F)F)cc3)cc2CC(=O)N([C@@H](C)CO)C[C@@H]1C	.	.	.	.	.	.
Cc1cc(C)c(CSc2nnnn2-c2ccc(C(=O)O)cc2)c(C)c1	.	.	.	89	.	/
C[C@H]1CN([C@@H](C)CO)C(=O)c2cc(NC(=O)C3CCCCC3)ccc2O[C@@H]1CN(C)S(C)(=O)=O	.	.	.	.	.	.
O=C(C1CCCCC1)N1CC2(C1)[C@H](c1ccccc1)[C@H](CO)N2Cc1cncnc1	.	40	.	.	.	/
Cc1ccc(NS(=O)(=O)c2ccc(-n3cccn3)cc2)cc1C	.	.	/	.	.	.
CCC(=O)N1C[C@@H](C)[C@@H](OC)CN(C)C(=O)c2cc(NC(=O)Nc3ccccc3)ccc2OC[C@@H]1C	.	.	.	.	.	.
CC(=NNC(=O)c1ccncc1)c1cccc(Cl)c1	.	.	.	.	.	.
O=c1[nH]nc(-c2ccccc2)c2ccccc12	.	.	.	65.9	.	.
COc1ccc(S(=O)(=O)Nc2ccc3c(c2)C(=O)N([C@@H](C)CO)C[C@@H](C)[C@H](CN(C)Cc2ccncc2)O3)cc1	.	.	.	.	.	.
COc1ccc2oc(C(=O)N3CCc4ccccc43)c(C)c2c1	.	.	.	.	.	137.0
CO[C@H]1CN(C)C(=O)c2ccc(NC(=O)Nc3ccccc3F)cc2OC[C@H](C)NC[C@@H]1C	.	.	.	.	.	.
O=C1NC(Cc2ccc(O)cc2)c2nc3ccccc3c(=O)n2-c2ccccc21 (stereo not drawn)	.	38.7	.	/	.	/
COc1ccc(-c2[nH]c3ccccc3c2SCCN)cc1	.	.	.	57	.	.
CCCCN1C(=O)/C(=C/C=C2\Oc3ccccc3N2CC)SC1=S	.	.	/	.	17.0	/
Cc1cc(C(=O)N/N=C/c2cc([N+](=O)[O-])ccc2O)c2ccccc2n1	/	/	/	.	/	/
COc1ccc(CN(C)C[C@@H]2Oc3ccc(NC(=O)c4ccncc4)cc3C(=O)N([C@H](C)CO)C[C@H]2C)cc1	/	.	93	.	.	.
C[C@@H]1CN([C@H](C)CO)C(=O)Cc2cc(NC(=O)C3CC3)ccc2O[C@H]1CN(C)CC1CC1	.	.	.	.	.	.
N#C[C@@H]1[C@@H](c2ccc(-c3cncnc3)cc2)[C@H](CO)N1C(=O)C1CCC1	.	?	.	.	.	/
O=C(NCC1CC1)[C@@H]1[C@@H](CO)[C@@H]2Cn3c(ccc(-c4cccnc4)c3=O)[C@H]1N2Cc1nccs1	.	.	.	.	.	.
CN1[C@@H]2c3ccc(/C=C/c4ccccc4)c(=O)n3C[C@@H]2[C@@H](CO)[C@@H]1C(=O)NC1CCC1	/	.	.	.	.	.
CCCN1C(=O)/C(=C/C=C2\N(CC)c3ccccc3C2(C)C)SC1=S	/	/	/	/	/	.
CCOC(=O)C1=C(C)NC(C)=C(C(=O)OCC)C1C	33.7	.	.	.	.	.
COc1cc(/C=N/n2cnnc2)ccc1OCCOc1ccccc1	/	/	/	/	/	.
COCC(=O)N1CC2(CCN(Cc3cncnc3)CC2)c2c(n(C)c3cc(OC)ccc23)[C@H]1CO	/	50	.	.	.	/
